Assay results taken from ChEMBL document CHEMBL3244238, “In search of anti-Trypanosoma cruzi drugs: new leads from a mouse model” (J Med Chem, 1977).
The source made the active and inactive calls. The calls are words filed in the database; no cut-off is given here.

What was measured:
Trypanosoma cruzi [1] = assay: Antitrypanosomal activity against Trypanosoma cruzi infected in albino CF1 mouse assessed as reduction in number of parasites in blood at 104 mg/kg/day, intramuscular treatment started on day 10 of infection up to day 14; format: functional; conditions: for inhibition in vivo at 104 mg/kg/day: im
Method in brief: (§1)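 Male CF1 albino mice (4-10 weeks) infected intraperitoneally with 50 000 Brazil-strain T. cruzi trypomastigotes in Hanks' balanced salt solution, pH 7.2. Dosing was intramuscular, twice daily, from day 10 to day 13 afternoon or day 14 morning. Vehicle was 0.1% Tween 80 + 0.5% hydroxyethylcellulose. Seven mice per dose; dose given as total salt weight. Parasites/mL blood counted from day-14 smears; % suppression versus vehicle controls.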

Trypanosoma cruzi [2] = assay: Antitrypanosomal activity against Trypanosoma cruzi infected in albino CF1 mouse assessed as reduction in number of parasites in blood at 52 mg/kg/day, intramuscular treatment started on day 10 of infection up to day 14; format: functional; conditions: for inhibition in vivo at 52 mg/kg/day: im; method in brief: as §1
Trypanosoma cruzi [3] = assay: Antitrypanosomal activity against Trypanosoma cruzi infected in albino CF1 mouse assessed as reduction in number of parasites in blood at 13 mg/kg/day, intramuscular treatment started on day 10 of infection up to day 14; format: functional; conditions: for inhibition in vivo at 13 mg/kg/day: im; method in brief: as §1
Trypanosoma cruzi [4] = assay: Antitrypanosomal activity against Trypanosoma cruzi infected in albino CF1 mouse assessed as reduction in number of parasites in blood intramuscularly treated daily from day 10 of infection up to day 14; format: functional
Method in brief: (§2)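 Male CF1 albino mice (4-10 weeks) were infected ip with 50 000 Brazil-strain trypomastigotes in 0.2 mL Hanks' BSS, pH 7.2. Dosing was intramuscular, twice daily in 0.1% Tween 80/0.5% hydroxyethylcellulose, from day 10 through day 13 pm or day 14 am. Three fourfold-spaced doses were given, 7 mice per dose, with vehicle-only controls. Parasites/mL of blood were counted from day-14 smears.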

Trypanosoma cruzi [5] = assay: Potency index, ratio of nifurtimox SD90 to compound SD90 for Trypanosoma cruzi infected in albino CF1 mouse assessed as reduction in number of parasites in blood; format: functional
Method in brief: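 Index = nifurtimox SD90 ÷ test-compound SD90. SD values were read graphically from log-probit plots of % parasitemia suppression versus dose (mg/kg/day) in intramuscularly treated, T. cruzi-infected CF1 mice. A lower SD level was used when SD90 was unattainable. For salts, doses were given by total weight, and the index was multiplied by the reciprocal of the base fraction.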

Trypanosoma cruzi [6] = assay: Antitrypanosomal activity against Trypanosoma cruzi infected in albino CF1 mouse assessed as reduction in number of parasites in blood at 26 mg/kg/day, intramuscular treatment started on day 10 of infection up to day 14; format: functional; conditions: for inhibition in vivo at 26 mg/kg/day: im; method in brief: as §2
Trypanosoma cruzi [7] = assay: Antitrypanosomal activity against Trypanosoma cruzi infected in albino CF1 mouse assessed as reduction in number of parasites in blood at 3.25 mg/kg/day, intramuscular treatment started on day 10 of infection up to day 14; format: functional; conditions: for inhibition in vivo at 3.25 mg/kg/day: im; method in brief: as §2
Mus musculus = assay: Toxicity in albino CF1 mouse at 104 mg/kg/day, intramuscular treatment started on day 10 of trypanosomal infection up to day 14; format: organism-based; parameters: route intramuscular; conditions: in vivo, im

Row | Compound | Ratio (Trypanosoma cruzi [5]) | inhibition (Trypanosoma cruzi [1]) | inhibition (Trypanosoma cruzi [2]) | inhibition (Trypanosoma cruzi [3]) | also measured
1 | COc1cc(NC(C)CCN)c2ncccc2c1.Cl (stereo not drawn) | 3.8 |  |  |  | inhibition in vivo at 104 mg/kg/day (Trypanosoma cruzi [1]): 100%; inhibition in vivo at 52 mg/kg/day (Trypanosoma cruzi [2]): 97%; inhibition in vivo at 13 mg/kg/day (Trypanosoma cruzi [3]): 80%; SD90 (Trypanosoma cruzi [4]): 21.8 mg/kg
2 | COc1cc(NC(C)CCN)c2ncccc2c1/N=N/c1ccc(C(=O)O)cc1 (stereo not drawn) | >4 |  |  |  | inhibition in vivo at 104 mg/kg/day (Trypanosoma cruzi [1]): 100%; inhibition in vivo at 52 mg/kg/day (Trypanosoma cruzi [2]): 99%; inhibition in vivo at 13 mg/kg/day (Trypanosoma cruzi [3]): 98%; SD90 (Trypanosoma cruzi [4]): <3 mg/kg
3 | CCN(CC)CCCNc1cc(OC)c2nc(C)ccc2c1OC.O=C(O)c1ccc(O)cc1O |  | inactive | inactive | inactive | 
4 | O=C(O)c1[nH]c(=O)[nH]c(=O)c1F |  | inactive | inactive | inactive | 
5 | COc1cc(NC(C)CCN)c2nccc(C)c2c1 (stereo not drawn) | inactive | inactive | inactive | inactive | 
6 | Cc1cc(NCCCCCCNc2cc(C)nc3ccc(N)cc23)c2cc(N)ccc2n1 |  | inactive | inactive | inactive | 
7 | COc1c(NC(C)CCN)cc(OC)c2c(C)ccnc12 (stereo not drawn) | inactive | inactive | inactive | inactive | 
8 | COc1cc(NC(C)CCCN)c(OC)c2c(C)cc(C)nc12 (stereo not drawn) |  | inactive | inactive | inactive | 
9 | NC1(C(=O)O)CCCC1 |  | inactive | inactive | inactive | 
10 | COc1cc(NC(C)CCN)c2nc(C)ccc2c1.Cl.O (stereo not drawn) | 3.9 |  |  |  | inhibition in vivo at 26 mg/kg/day (Trypanosoma cruzi [6]): 82%; inhibition in vivo at 13 mg/kg/day (Trypanosoma cruzi [3]): 86%; inhibition in vivo at 3.25 mg/kg/day (Trypanosoma cruzi [7]): 38%; SD80 (Trypanosoma cruzi [4]): 10.5 mg/kg
11 | CCCNCCCCCNc1cc(OC)cc2cccnc12.O=P(O)(O)O | 1.2 |  |  |  | inhibition in vivo at 104 mg/kg/day (Trypanosoma cruzi [1]): 99%; inhibition in vivo at 52 mg/kg/day (Trypanosoma cruzi [2]): 93%; inhibition in vivo at 13 mg/kg/day (Trypanosoma cruzi [3]): 54%; SD90 (Trypanosoma cruzi [4]): 43.5 mg/kg
12 | Cc1ccc(C[P+](c2ccccc2)(c2ccccc2)c2ccccc2)cc1.[Cl-] | 3.6 |  |  |  | inhibition in vivo at 26 mg/kg/day (Trypanosoma cruzi [6]): 85%; inhibition in vivo at 3.25 mg/kg/day (Trypanosoma cruzi [7]): 80%; SD80 (Trypanosoma cruzi [4]): 13 mg/kg; Activity (Mus musculus): Toxic
13 | c1ccc(C2CN3CCSC3=N2)cc1 (stereo not drawn) |  | inactive | inactive | inactive | 
14 | Nc1ccc(C(c2ccc(N)cc2)c2ccc(N)cc2)cc1.O=C(O)c1cc2ccccc2c(Cc2c(O)c(C(=O)O)cc3ccccc23)c1O | 0.3 |  |  |  | SD50 (Trypanosoma cruzi [4]): 96 mg/kg
15 | Nc1nc(/C=C/c2ccc([N+](=O)[O-])o2)no1 | 1.13 |  |  |  | inhibition in vivo at 104 mg/kg/day (Trypanosoma cruzi [1]): 90%; inhibition in vivo at 26 mg/kg/day (Trypanosoma cruzi [6]): 91%; inhibition in vivo at 3.25 mg/kg/day (Trypanosoma cruzi [7]): 49%; SD90 (Trypanosoma cruzi [4]): 48.5 mg/kg
16 | Nc1ccc(C(c2ccc(N)cc2)c2ccc(N)cc2)cc1 |  |  |  |  | inhibition in vivo at 104 mg/kg/day (Trypanosoma cruzi [1]): 52%; inhibition in vivo at 26 mg/kg/day (Trypanosoma cruzi [6]): 39%; inhibition in vivo at 3.25 mg/kg/day (Trypanosoma cruzi [7]): 43%
17 | COc1cc(NC(C)CCN)c2ncc(C)cc2c1.O=P(O)(O)O (stereo not drawn) | >9.2 |  |  |  | inhibition in vivo at 26 mg/kg/day (Trypanosoma cruzi [6]): 99%; inhibition in vivo at 13 mg/kg/day (Trypanosoma cruzi [3]): 98%; inhibition in vivo at 3.25 mg/kg/day (Trypanosoma cruzi [7]): 92%; SD90 (Trypanosoma cruzi [4]): <3.25 mg/kg
18 | N=C(N)c1ccc(-c2ccc(-c3ccc(C(=N)N)cc3)o2)cc1 |  | inactive | inactive | inactive | 
19 | COc1cc(NCCCN2CCN(CCCNc3cc(OC)cc4cccnc34)CC2)c2ncccc2c1 |  | inactive | inactive | inactive | 
20 | CCN(CC)CCCCCCNc1cc(OC)cc2c(C)ccnc12 | inactive |  |  | inactive | inhibition (Trypanosoma cruzi [6]): inactive; inhibition (Trypanosoma cruzi [7]): inactive
21 | CC1CS(=O)(=O)CCN1/N=C/c1ccc([N+](=O)[O-])o1 (stereo not drawn) [NIFURTIMOX] | 1 |  |  |  | inhibition in vivo at 104 mg/kg/day (Trypanosoma cruzi [1]): 99%; inhibition in vivo at 52 mg/kg/day (Trypanosoma cruzi [2]): 92%; inhibition in vivo at 13 mg/kg/day (Trypanosoma cruzi [3]): 57%; SD90 (Trypanosoma cruzi [4]): 41.5 mg/kg
22 | CC(C)NCC1CCc2cc(CO)c([N+](=O)[O-])cc2N1 (stereo not drawn) |  | inactive | inactive | inactive | 
23 | COc1cc(NC(C)CCCN)c(OC)c2c(C)ccnc12.O=C(O)c1ccc(O)cc1O (stereo not drawn) |  | inactive | inactive | inactive | 
24 | Nc1nc(N)c2c(n1)CCC(S(=O)(=O)c1ccc3ccccc3c1)C2 (stereo not drawn) |  | inactive | inactive | inactive | 
25 | Nc1nc(N)c2cc(S(=O)(=O)c3ccc4ccccc4c3)ccc2n1 |  | inactive | inactive | inactive | 
